These results are taken from ChEMBL document CHEMBL1136005 (J Med Chem, 2002).

In brackets after ≈: the same amount, converted by molar mass.

Series [1] is described as follows: Plasma concentration was determined after 8 hr at a dose 30 mg/kg administered orally to rat-12. Particulars: po. The series is classed as ADME, organism-based. Details: dose 30 mg/kg, route oral. An outline of the steps:
(§1)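 Sprague-Dawley rats, n=2 per compound, dosed orally at 30 mg/kg. Plasma drug concentration measured 1 and 8 h after dosing.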

Series [2] is described as follows: pharmacokinetic parameter was evaluated after oral administration of 30 mg/kg to rat. The series is classed as ADME, organism-based. Details: dose 30 mg/kg, route oral. The conditions noted are these: in vivo. A digest of the protocol: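 Sprague-Dawley rats, n=3, dosed orally at 30 mg/kg. Plasma drug concentrations were followed to derive Tmax (h), Cmax (µg/mL), T1/2 (h) and AUC0-∞ (µg h/mL).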

Series [3] is described as follows: Plasma concentration was determined after 1 hr at a dose 30 mg/kg administered orally to rat-11. The conditions noted are these: po. The series is classed as ADME, organism-based. Further details: dose 30 mg/kg, route oral. An outline of the steps:
as §1

Series [4] can be described thus: Lipophilicity was reported. The series is classed as physicochemical. Particulars: octanol/water.
The nature of series [5]: Plasma concentration was determined after 8 hr at a dose 30 mg/kg administered orally to rat-11. Particulars: po. Further details: dose 30 mg/kg, route oral. The series is classed as ADME, organism-based. A digest of the protocol:
as §1

Series [6] can be described thus: Solubility in aqueous phosphate buffer (pH 7.4) at 20c was determined. The series is classed as physicochemical.
The nature of series [7]: Plasma concentration was determined after 1 hr at a dose 30 mg/kg administered orally to rat-12. Particulars: po. The series is classed as ADME, organism-based. Further details: dose 30 mg/kg, route oral. An outline of the steps: as §1
The nature of series [8]: Plasma concentration was determined after 1 hr at a dose 30 mg/kg administered orally to rat-15. The series is classed as ADME, organism-based. Further details: dose 30 mg/kg, route oral. Particulars: po. An outline of the steps: as §1
The target in series [9] is Platelet-derived growth factor receptor (Homo sapiens, UniProt P09619+P16234). The experiment in a line: Concentration required for 50% inhibition against autophosphorylation of Platelet-derived growth factor receptor beta in intact cells using a two site ELISA. The series is classed as cell-based. (In general: In an ELISA, binding on a coated surface is turned into a signal by an enzyme label.)

A short description of series [10]: Plasma concentration was determined after 1 hr at a dose 30 mg/kg administered orally to rat-16. The series is classed as ADME, organism-based. Particulars: po. Details: dose 30 mg/kg, route oral. An outline of the steps:
as §1

Series [11] is described as follows: Plasma concentration was determined after 8 hr at a dose 30 mg/kg administered orally to rat-16. The series is classed as ADME, organism-based. Further details: dose 30 mg/kg, route oral. Particulars: po. An outline of the steps:
as §1

A short description of series [12]: Plasma concentration was determined after 8 hr at a dose 30 mg/kg administered orally to rat-15. The series is classed as ADME, organism-based. Further details: dose 30 mg/kg, route oral. The conditions noted are these: po. A digest of the protocol: as §1
Series [13] can be described thus: Plasma concentration was determined after 8 hr at a dose 30 mg/kg administered orally to rat-6. The series is classed as ADME, organism-based. Further details: dose 30 mg/kg, route oral. The conditions noted are these: po. A digest of the protocol: as §1
A short description of series [14]: Plasma concentration was determined after 1 hr at a dose 30 mg/kg administered orally to rat-6. The series is classed as ADME, organism-based. Details: dose 30 mg/kg, route oral. Particulars: po. An outline of the steps:
as §1

A short description of series [15]: Plasma concentration was determined after 8 hr at a dose 30 mg/kg administered orally to rat-5. The conditions noted are these: po. The series is classed as ADME, organism-based. Details: dose 30 mg/kg, route oral. A digest of the protocol:
as §1

Series [16] is described as follows: Plasma concentration was determined after 1 hr at a dose 30 mg/kg administered orally to rat-5. The conditions noted are these: po. Details: dose 30 mg/kg, route oral. The series is classed as ADME, organism-based. An outline of the steps: as §1

As for `COc1cc2ncnc(N3CCN(C(=O)Nc4ccsc4)CC3)c2cc1OC`, the concentration at 8 h in series [1] was 700 ng/mL. In addition, in series [2], the AUC (usually concentration integrated over time) was 145 µg·h/mL; the highest level (Cmax) was 15900 ng/mL; the time of peak concentration (Tmax) (in general, the time from dosing to the highest level) was found to be 3.33 h; the half-life (usually the time in which the quantity being followed falls by half) is 4.25 h. Also, the concentration at 1 h in series [3] worked out at 12400 ng/mL. Also, in series [4], the logD – broadly, the decadic logarithm of the distribution of all forms, ionised or not, between an organic phase and buffer at a given pH – worked out at 2.72. The same compound returned a concentration at 8 h in series [5] of 3700 ng/mL. Also, the concentration in solution in series [6] (solubility) was 2 µg/mL (≈ 5.01 µM). This compound also displayed a concentration at 1 h in series [7] of 7700 ng/mL.
Turning to `COc1cc2ncnc(N3CCN(C(=S)NCc4ccco4)CC3)c2cc1OC`, the concentration at 1 h in [8] is 3000 ng/mL. Moreover, 330 nM corresponded to half-maximal inhibition in series [9] (IC50). Further, in series [2], the AUC is 95.8 µg·h/mL, the concentration peaked (Cmax) at 7200 ng/mL, the time of peak concentration (Tmax) worked out at 3.67 h and the half-life was 3.33 h. Also, the log distribution coefficient (logD) in series [4] was determined as 2.75. In addition, the concentration at 1 h in series [10] is 3700 ng/mL. This compound also gave a concentration at 8 h in series [11] of 1400 ng/mL. Further, in series [12], the concentration at 8 h came out at 1200 ng/mL.
Take `COc1cc2ncnc(N3CCN(C(=S)NCc4ccc(Cl)cc4)CC3)c2cc1OC`: half-maximal inhibition in series [9] (IC50) required 70 nM. The concentration at 8 h in [13] is less than 100 ng/mL; in series [15] it was 1300 ng/mL. For the same compound, the concentration at 1 h in series [14] was less than 100 ng/mL; in [16] it was 2400 ng/mL.
